Data set [1] deals with T1, ABHD12 (Mus musculus, UniProt Q99LR1).
T1 sequence (Q99LR1 1-398): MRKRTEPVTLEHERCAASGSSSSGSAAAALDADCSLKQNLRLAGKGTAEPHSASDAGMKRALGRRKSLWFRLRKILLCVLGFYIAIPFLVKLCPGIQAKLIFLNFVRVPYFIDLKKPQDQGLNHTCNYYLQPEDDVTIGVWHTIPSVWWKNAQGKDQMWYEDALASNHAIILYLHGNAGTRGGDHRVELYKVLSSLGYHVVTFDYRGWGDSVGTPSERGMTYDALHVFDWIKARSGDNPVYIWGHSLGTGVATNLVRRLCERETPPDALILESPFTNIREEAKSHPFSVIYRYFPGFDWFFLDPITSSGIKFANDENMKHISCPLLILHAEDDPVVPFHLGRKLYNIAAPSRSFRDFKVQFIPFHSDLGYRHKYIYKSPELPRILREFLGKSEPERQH
Kind of data set: ABHD12-dependent lyso-PS lipase activity of mouse brain membrane proteome. Format: biochemical.

Data set [2] concerns the target T2, ABHD2 (Mus musculus, UniProt Q9QXM0).
T2 sequence (Q9QXM0 1-425): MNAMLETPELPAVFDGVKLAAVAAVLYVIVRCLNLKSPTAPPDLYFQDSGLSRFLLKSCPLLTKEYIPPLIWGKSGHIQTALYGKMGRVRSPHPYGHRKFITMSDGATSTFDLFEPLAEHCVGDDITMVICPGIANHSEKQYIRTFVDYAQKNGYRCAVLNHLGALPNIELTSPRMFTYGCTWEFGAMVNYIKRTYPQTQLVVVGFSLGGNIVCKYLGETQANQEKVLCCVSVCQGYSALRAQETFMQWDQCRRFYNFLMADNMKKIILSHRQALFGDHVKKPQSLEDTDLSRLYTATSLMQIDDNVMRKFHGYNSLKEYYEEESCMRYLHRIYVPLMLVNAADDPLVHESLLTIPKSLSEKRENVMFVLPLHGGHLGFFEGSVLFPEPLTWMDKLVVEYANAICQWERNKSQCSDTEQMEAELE
Put plainly: Quantitative MS-ABPP of brain membrane proteome from treated mice: ABHD2. The note with it: 30 mg/kg, i.p., 4 h. Format: in vivo. In a few lines:
(§1)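 Mice dosed i.p. with test compound (30 mg/kg) or vehicle and killed after 4 h (isoflurane, then cervical dislocation). Brain membrane serine hydrolase activities quantified by MS-based ABPP. Each protein's value is the mean of median peptide ratios (treated vs vehicle) ± SEM, from n = 4 or 3 independent samples per compound.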

The target of data set [3] is T3, ABHD12 (Homo sapiens, UniProt Q8N2K0).
T3 sequence (Q8N2K0 1-398): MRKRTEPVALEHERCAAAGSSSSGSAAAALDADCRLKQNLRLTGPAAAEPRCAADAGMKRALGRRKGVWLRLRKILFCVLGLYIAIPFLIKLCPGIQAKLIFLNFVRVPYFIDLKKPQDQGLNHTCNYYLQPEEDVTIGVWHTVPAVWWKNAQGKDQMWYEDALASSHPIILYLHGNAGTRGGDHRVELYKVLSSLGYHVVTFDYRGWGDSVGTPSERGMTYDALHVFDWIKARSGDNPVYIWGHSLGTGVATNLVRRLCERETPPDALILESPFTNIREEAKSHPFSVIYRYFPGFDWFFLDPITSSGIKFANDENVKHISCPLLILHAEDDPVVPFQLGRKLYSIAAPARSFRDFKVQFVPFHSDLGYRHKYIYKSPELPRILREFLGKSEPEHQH
Put plainly: Gel-based competitive ABPP. The data set is classed as cell-based. The note with it: 24 h treatment, JJH350 probe. A digest of the protocol: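 PBMCs collected from the gradient interface, red cells lysed (5 min, room temperature) and plated in DPBS at 2.26 × 10⁵ cells/cm²; adherent monocytes attach within 1–2 h. After in situ treatment, proteome (1 mg/mL) labelled with JJH350 (2 μM final, 45 min, 37 °C), clicked and run on gel. ABHD12 band intensity is normalised to the control sample (100%).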

For data set [4], the system named is mouse brain serine hydrolases. Format: biochemical. The following applies: gel-based ABPP 0.1 or 2 μM; MS-based ABPP 1 μM.
In data set [5] the test system is C57BL/6 mice. Kind of data set: Targeted LC-MS of brain lipid content of treated mice. Format: in vivo, mouse. A digest of the protocol:
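Mice received test compound or vehicle i.p. (single doses, 24 h; or 30 mg/kg time course), orally (24 h), or 30 mg/kg daily p.o. for four weeks (8-month-old mice). Brains harvested after isoflurane and cervical dislocation; lipids measured by targeted LC-MS. ABHD12(+/+) and (−/−) brains serve as reference; chronic data given as mean ± SEM.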

The target of data set [6] is T4, PLA2G6 (Mus musculus, UniProt P97819).
T4 sequence (P97819 1-807): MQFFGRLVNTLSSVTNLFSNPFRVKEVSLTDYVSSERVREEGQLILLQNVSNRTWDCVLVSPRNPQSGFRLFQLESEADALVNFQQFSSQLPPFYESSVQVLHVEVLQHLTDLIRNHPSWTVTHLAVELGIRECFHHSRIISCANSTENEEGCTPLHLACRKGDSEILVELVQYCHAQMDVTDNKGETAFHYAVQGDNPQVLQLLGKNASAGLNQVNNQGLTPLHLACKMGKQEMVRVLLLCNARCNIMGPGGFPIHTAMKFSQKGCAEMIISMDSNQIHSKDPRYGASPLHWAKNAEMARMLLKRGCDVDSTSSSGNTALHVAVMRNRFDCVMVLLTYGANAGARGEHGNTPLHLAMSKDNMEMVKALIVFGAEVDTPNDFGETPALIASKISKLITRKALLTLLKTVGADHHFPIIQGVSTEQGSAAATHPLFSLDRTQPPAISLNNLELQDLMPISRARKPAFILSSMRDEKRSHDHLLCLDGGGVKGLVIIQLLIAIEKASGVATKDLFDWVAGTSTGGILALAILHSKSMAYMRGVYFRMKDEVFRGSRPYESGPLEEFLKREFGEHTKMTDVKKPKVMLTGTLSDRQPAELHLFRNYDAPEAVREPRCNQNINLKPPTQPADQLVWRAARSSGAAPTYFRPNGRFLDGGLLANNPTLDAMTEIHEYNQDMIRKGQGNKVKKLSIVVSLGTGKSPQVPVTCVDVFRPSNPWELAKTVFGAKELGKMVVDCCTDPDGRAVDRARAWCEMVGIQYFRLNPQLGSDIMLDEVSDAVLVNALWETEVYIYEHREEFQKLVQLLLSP
Put plainly: Quantitative MS-ABPP of brain membrane proteome from treated mice: PLA2G6. The data set is classed as in vivo. The following applies: 30 mg/kg, i.p., 4 h. A digest of the protocol: as §1

The subject of data set [7] is mice. Kind of data set: Two-week daily dosing, overt signs of toxicity. Format: in vivo, mouse. The note with it: adult mice, 30 mg/kg daily, p.o., two weeks.
For data set [8], the target named is T1, ABHD12. Put plainly: Ex vivo gel-based competitive ABPP. Format: in vivo.

One may read the IC50 as the concentration needed to halve the response being measured.

`FC(F)(F)Oc1ccc(Oc2ccnc(N3CCC(NC(=S)Nc4cccnc4)CC3)c2Cl)c(Cl)c1` [DO264, N-3-pyridyl-N’-(1-[3-chloro-4-{2-chloro-4-(trifluoromethoxy)phenoxy}pyridine-2-yl]piperidin-4-yl)thiourea]: the IC50 in data set [1] stood at 2.8 nM. In data set [2], the “reduction in ABHD2 activity in treated mice” value is on record as 40-50%. Also, the “ABHD12 activity in primary human macrophages” value in data set [3] is reported as “inhibits ABHD12 activity”. Besides, in data set [4], the “selectivity for ABHD12 over other mouse brain serine hydrolases” value is on record as “excellent selectivity”. In data set [5] (30 mg/kg, i.p., detectable by 4 h), the “time post-dosing at which brain lyso-PS changes were maximal” value stood at 24 h. Further, the “brain 20:4 lyso-PI” value in data set [5] (30 mg/kg, p.o., 24 h) is recorded as “increase”. Further, in data set [5] (8-month-old mice, 30 mg/kg daily, p.o., four weeks), the “brain lyso-PS and 20:4 PS after chronic treatment” value is recorded as “Substantial elevations”. Moreover, the “brain lyso-PS species and select 20:4 PS species” value in data set [5] (DO264 1-60 mg/kg, (S)-DO271 60 mg/kg, i.p., 24 h) is reported as “dose-dependently increased”. For the same compound, the “brain 2-AG” value in data set [5] (brain tissue of treated mice) is “did not show changes”. Moreover, in data set [5] (i.p., 24 h), the “dose at which maximal lyso-PS and 20:4 PS elevations were observed” value is reported as 30 mg/kg. In data set [6], the “reduction in PLA2G6 activity in treated mice” value is 40-50%. For the same compound, in data set [7], the “overt signs of toxicity, such as weight loss or behavioral distress” value is listed as “neither compound produced overt signs of toxicity”. Besides, in data set [8] (30 mg/kg, i.p.), the “brain ABHD12 activity at 48 h post-dosing” value is given as “partial recovery” and the “time post-treatment over which inhibition of brain ABHD12 activity was observed” value is 4 to 24 h. In addition, the “brain ABHD12 activity, ex vivo analysis with JJH350 probe” value in data set [8] (C57BL/6 mice, 30 and 60 mg/kg, i.p. (4 h or 24 h) or p.o. (4 h)) is recorded as “complete inhibition”. Further, the “inhibition of ABHD12 in peripheral tissues of mice” value in data set [8] (i.p., 30 mg/kg, 4 h, FP-Rh and JJH350 probes) is on record as “selectively inhibited”.
